In PubChem BioAssay:

molecular target: Muscarinic acetylcholine receptor M4 (Homo sapiens) (UniProt P08173); test: compounds altering M4/GIRK thallium flux, either direction, primary screen, M4 allosteric agonist project, cell-based, HEK293 M4/GIRK, BTC-AM (AID 625); settings: at 10 µM, actives lie on both sides;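 further: thallium influx through GIRK channels coupled to M4 in HEK293 cells with BTC-AM dye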
How it was run: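 Assay system: HEK293 cells with M4 receptor and GIRK channels / Controls: carbachol and DMSO controls / Schedule: 1 h dye loading, 2 min kinetic read / Technique: kinetic fluorescence with BTC-AM dye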

Chain of Muscarinic acetylcholine receptor M4 (Homo sapiens) (P08173 whole entry, looked up): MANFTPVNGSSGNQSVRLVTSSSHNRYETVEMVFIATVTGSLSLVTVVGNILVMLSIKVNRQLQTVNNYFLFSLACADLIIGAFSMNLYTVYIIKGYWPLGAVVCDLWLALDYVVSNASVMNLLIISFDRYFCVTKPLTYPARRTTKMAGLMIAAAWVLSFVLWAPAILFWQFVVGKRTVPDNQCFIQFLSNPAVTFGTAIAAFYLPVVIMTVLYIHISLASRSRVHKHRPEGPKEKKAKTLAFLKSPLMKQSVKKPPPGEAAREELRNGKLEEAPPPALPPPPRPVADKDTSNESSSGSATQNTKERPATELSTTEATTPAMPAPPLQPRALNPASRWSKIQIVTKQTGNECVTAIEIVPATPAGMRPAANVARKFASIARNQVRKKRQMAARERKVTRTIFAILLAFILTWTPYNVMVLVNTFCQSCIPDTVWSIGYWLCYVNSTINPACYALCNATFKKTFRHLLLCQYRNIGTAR

Fluorescence slope, inactive:
Cc1ccc(-c2nnn(CC(=O)NC3CC4CCC3C4)n2)cc1 (stereo not given) 0.00799, CCOc1cc2[nH]c(=O)n(CCCCC(=O)N3CCCCCC3)c(=O)c2cc1OCC 0.00663, Cc1ccc(C(C)C)c(OCc2nnc(SCC(=O)Nc3ncc(C)s3)n2C)c1 0.00564, COc1cccc(-n2c(SCC(=O)OC(C)C)nnc2-c2cccnc2)c1 0.00575, COCCn1c(SCC(=O)Nc2nnc(C)s2)nnc1-c1c[nH]c2ccccc12 0.00466, CCOC(=O)c1[nH]cc(-c2ccccc2)c1N1CCOCC1 0.00498, CC(C)OP(=O)(c1ccc(N(C)C)cc1)C(O)c1ccccc1F (stereo not given) 0.00489, O=C(CSc1nnc(Cn2cnc3ccccc32)o1)c1ccccc1 0.00662, N#Cc1c(NC(=O)COC(=O)C2CC3C=CC2C3)oc(-c2ccccc2)c1-c1ccccc1 (stereo not given) 0.00531, O=C(NCc1ccccc1)N1CCn2c(nc3ccccc32)C1 0.00568, CCCCn1c(SCc2cccnc2)nc2c1c(=O)n(C)c(=O)n2C 0.00468, CCOC(=O)c1[nH]c2ccccc2c1NC(=O)c1ccco1 0.00748, CC(C(=O)NCCCN1CCOCC1)n1cccc1C(=O)c1ccccc1 (stereo not given) 0.00579, COc1ccccc1NS(=O)(=O)c1ccc(NC(=O)c2nc3ncccn3n2)cc1 0.0057, CCCCCCC(=O)c1c(C)[nH]c(C(=O)OCC)c1C 0.00442
